Measurements gathered from unrelated publications.
Each line is one published result; the experiments were not run side by side.

Structure (SMILES)	test	test system	conditions	endpoint	result
CC(=O)N[C@@H](Cc1ccccc1)C(=O)N[C@@H](Cc1ccccc1)C(=O)N1CCC[C@H]1C(=O)N[C@@H](CC(C)C)C(=O)NCC(=O)N[C@@H](CC(C)C)C(=O)N[C@@H](C)C(=O)NCC(=O)N[C@@H](CC(=O)O)C(=O)N[C@@H](CC(=O)O)C(=O)O	chemical stability	human, plasma	1 mM, pH 7.4	half-life	20.7 h
COc1ccc([C@@H]2CN(C(=O)[C@@H](O)CO)C[C@@]2(C)[C@@H](C)O)cc1OC1CN(c2ccc(C)cn2)C1		human, plasma	oral, 0.5 mg, single dose, healthy volunteers	half-life	11.9 h
C[C@]1(c2nc3c(C(N)=O)cccc3[nH]2)CCCN1		male rhesus monkey, plasma	oral, 5 mg/kg, single dose	AUC(0-inf)	3.7 µM·h
CC[C@H](C)[C@H](NC(=O)[C@H](CCC(=O)O)NC(=O)[C@H](CO)NC(=O)[C@@H](NC(=O)[C@@H](N)CO)C(C)C)C(=O)N[C@@H](CCC(N)=O)C(=O)N[C@@H](CC(C)C)C(=O)N[C@@H](CCSC)C(=O)N[C@@H](Cc1cnc[nH]1)C(=O)N[C@@H](CC(N)=O)C(=O)N[C@@H](CC(C)C)C(=O)NCC(=O)N[C@@H](CCCCN)C(=O)N[C@@H](Cc1cnc[nH]1)C(=O)N[C@@H](CC(C)C)C(=O)N[C@@H](CC(N)=O)C(=O)N[C@@H](CO)C(=O)N[C@@H](CCSC)C(=O)N[C@@H](CCC(=O)O)C(=O)N[C@@H](CCCN=C(N)N)C(=O)N[C@H](C(=O)N[C@@H](CCC(=O)O)C(=O)N[C@@H](Cc1c[nH]c2ccccc12)C(=O)N[C@@H](CC(C)C)C(=O)N[C@@H](CCCN=C(N)N)C(=O)N[C@@H](CCCCN)C(=O)N[C@@H](CCCCN)C(=O)N[C@@H](CC(C)C)C(=O)N[C@@H](CCC(N)=O)C(=O)N[C@@H](CC(=O)O)C(=O)N[C@H](C(=O)N[C@@H](Cc1cnc[nH]1)C(=O)N[C@@H](CC(N)=O)C(=O)N[C@@H](Cc1ccccc1)C(=O)O)C(C)C)C(C)C	chemical stability, HPLC	aqueous buffer	0.5 mg/mL, 10 min, pH 6.5	compound remaining	100%
CC(=O)OCOC(=O)C1CC(C)(C)N([O])C1(C)C (stereo not drawn)	chemical stability	bovine, serum		half-life	0.567 h
CC(C)(C)c1ccc(O)c(CN(Cc2cc(C(C)(C)C)ccc2O)C2CCC(NC(N)=O)CC2)c1 (stereo not drawn)		male C57BL/6 mouse, plasma	intraperitoneal, 10 mg/kg, single dose	Vd	3.7 L
CC(C)n1cc(C#N)c2cc(-n3cc(C(=O)O)cn3)ccc21		human, plasma	oral, 200 mg, single dose, fed, healthy volunteers	half-life	15 h
CC(C)(O)c1ccccc1-c1ccc2[nH]c(/C=C/c3ccc(C(F)(F)F)cc3)nc2c1		male human, plasma	oral, 30 mg, single dose, fasted, healthy volunteers	half-life	82.6 h
COCCOc1cnc2ccn([C@H](C)c3nnc4c(F)cc(-c5cnn(C)c5)cn34)c(=O)c2c1		human, plasma	oral, 25 mg, multiple doses, once daily, patients	half-life	6.3 h
